Results published in ChEMBL document CHEMBL1177691, “Antineoplastic agents 582. Part 1: Isolation and structure of a cyclobutane-type sesquiterpene cancer cell growth inhibitor from Coprinus cinereus (Coprinaceae)” (2010).
In brackets after ≈: the same amount, converted by molar mass. Activity calls are given as the source filed them. The rule behind the calls is not given here.

Experiments:
Staphylococcus aureus = experiment: Antimicrobial activity against Staphylococcus aureus ATCC 29213 at 64 ug/ml by broth microdilution assay; type: functional, organism-based
Summary of the method: (§1)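 Broth microdilution susceptibility testing following NCCLS approved standards: M27-A (yeast method) and M7-A4. Each compound was tested at a single concentration of 64 μg/ml for growth inhibition of the listed strains: S. maltophilia ATCC 13637, M. luteus Presque Isle 456, S. aureus ATCC 29213, E. coli ATCC 25922, E. cloacae ATCC 13047, E. faecalis ATCC 29212, C. albicans ATCC 90028 and C. neoformans ATCC 90112.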

[1] = tested on: Stenotrophomonas maltophilia; experiment: Antimicrobial activity against Stenotrophomonas maltophilia ATCC 13637 at 64 ug/ml by broth microdilution assay; type: functional, organism-based; summary of the method: as §1
Enterobacter cloacae = experiment: Antimicrobial activity against Enterobacter cloacae ATCC 13047 at 64 ug/ml by broth microdilution assay; type: functional, organism-based; summary of the method: as §1
Escherichia coli = experiment: Antimicrobial activity against Escherichia coli ATCC 25922 at 64 ug/ml by broth microdilution assay; type: functional, organism-based; summary of the method: as §1
Cryptococcus neoformans = experiment: Antimicrobial activity against Cryptococcus neoformans ATCC 90112 at 64 ug/ml by broth microdilution assay; type: functional, organism-based; summary of the method: as §1
Micrococcus luteus = experiment: Antimicrobial activity against Micrococcus luteus Presque Isle 456 at 64 ug/ml by broth microdilution assay; type: functional, organism-based; summary of the method: as §1
Enterococcus faecalis = experiment: Antimicrobial activity against Enterococcus faecalis ATCC 29212 at 64 ug/ml by broth microdilution assay; type: functional, organism-based; summary of the method: as §1
Candida albicans = experiment: Antimicrobial activity against Candida albicans ATCC 90028 at 64 ug/ml by broth microdilution assay; type: functional, organism-based; summary of the method: as §1
P388 = experiment: Antitumor activity against mouse P388 cells after 48 hrs by Sulforhodamine B; type: functional; details: P388, 48 h, read-out: ED50 (the source's name)

For `CC1(C)C[C@H]2[C@H](O)C(CO)=C3[C@H](O)C[C@]3(C)[C@H]2C1`, which Activity (Staphylococcus aureus) is on record?
The Activity was “inactive”.

And the Activity [1]?
Its Activity is “inactive”.

What about the Activity (Enterobacter cloacae) of the same molecule?
The Activity was “inactive”.

And the Activity (Escherichia coli)?
The Activity was “inactive”.

And the Activity (Cryptococcus neoformans)?
The Activity was “inactive”.

And the Activity (Micrococcus luteus)?
The Activity was “inactive”.

And the Activity (Enterococcus faecalis)?
Its Activity is “inactive”.

And the Activity (Candida albicans)?
Its Activity is “inactive”.

With `C/C(C=O)=C1/CC[C@@]1(C)[C@@H]1C[C@](C)(CO)C[C@H]1O` as the molecule, how does the Activity (Staphylococcus aureus) read?
Its Activity is “inactive”.

And the Activity [1]?
The Activity was “inactive”.

What about the Activity (Enterobacter cloacae) of the same molecule?
Its Activity is “inactive”.

What about the Activity (Escherichia coli) of the same molecule?
Its Activity is “inactive”.

What about the Activity (Cryptococcus neoformans) of the same molecule?
Its Activity is “inactive”.

What about the Activity (Micrococcus luteus) of the same molecule?
The Activity was “inactive”.

What about the Activity (Enterococcus faecalis) of the same molecule?
The Activity was “inactive”.

What about the EC50 (P388) of the same molecule?
The EC50 was 5.3 µg/mL (≈ 21 µM).

And the Activity (Candida albicans)?
The Activity was “inactive”.

What does the source list for `C=C1[C@H](O)[C@H]2C[C@](C)(CO)CC2=C(C)C12CC2`?
Activity (Staphylococcus aureus): inactive; Activity [1]: inactive; Activity (Enterobacter cloacae): inactive; Activity (Escherichia coli): inactive; Activity (Cryptococcus neoformans): inactive; Activity (Micrococcus luteus): inactive; Activity (Enterococcus faecalis): inactive; Activity (Candida albicans): inactive
